Series [1] has as its target T1, Monoamine oxidase (Homo sapiens, UniProt P21397+P27338).
T1 sequence (P21397 whole entry): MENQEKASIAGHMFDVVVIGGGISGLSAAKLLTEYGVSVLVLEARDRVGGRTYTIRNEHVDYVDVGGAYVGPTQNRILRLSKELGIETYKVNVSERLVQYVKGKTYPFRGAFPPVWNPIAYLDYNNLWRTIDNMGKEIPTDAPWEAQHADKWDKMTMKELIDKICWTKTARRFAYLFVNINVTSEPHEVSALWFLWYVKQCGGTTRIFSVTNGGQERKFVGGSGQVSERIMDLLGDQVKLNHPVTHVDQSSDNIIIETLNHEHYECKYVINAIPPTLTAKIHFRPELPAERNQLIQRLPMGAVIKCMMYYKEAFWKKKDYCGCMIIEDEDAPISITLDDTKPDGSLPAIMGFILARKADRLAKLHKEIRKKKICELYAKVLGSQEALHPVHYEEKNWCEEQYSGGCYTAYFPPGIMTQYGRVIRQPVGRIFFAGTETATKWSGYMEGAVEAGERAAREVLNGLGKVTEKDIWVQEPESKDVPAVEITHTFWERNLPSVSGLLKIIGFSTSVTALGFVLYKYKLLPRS
T1 sequence (P27338 whole entry): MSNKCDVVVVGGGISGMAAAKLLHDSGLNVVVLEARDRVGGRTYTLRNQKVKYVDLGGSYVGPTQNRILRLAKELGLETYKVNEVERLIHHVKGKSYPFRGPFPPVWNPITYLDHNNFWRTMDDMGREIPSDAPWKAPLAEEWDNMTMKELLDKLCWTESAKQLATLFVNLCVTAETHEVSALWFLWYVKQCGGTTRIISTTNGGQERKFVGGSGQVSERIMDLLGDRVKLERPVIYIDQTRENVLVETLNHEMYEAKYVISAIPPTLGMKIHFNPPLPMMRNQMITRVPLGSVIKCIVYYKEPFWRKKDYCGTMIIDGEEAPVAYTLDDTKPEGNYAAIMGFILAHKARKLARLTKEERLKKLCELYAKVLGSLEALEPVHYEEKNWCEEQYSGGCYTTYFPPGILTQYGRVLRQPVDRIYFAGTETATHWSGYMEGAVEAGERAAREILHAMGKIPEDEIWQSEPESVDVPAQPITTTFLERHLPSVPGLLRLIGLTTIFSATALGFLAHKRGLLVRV
The series can be described thus: In vitro inhibitory activity against Monoamine oxidase in baboon brain was determined. The following applies: target entry is the homologue from another species. It is filed as tissue-based, Papio hamadryas.

Series [2] in a line: The absolute striatal uptake of the carbon-11 labeled compound at 60 min was determined in baboon. It is filed as ADME. To be noted: papio hamadryas, 1 h. Put shortly: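 PET in one young adult female baboon (Papio anubis, 12.6 kg). Anaesthesia was ketamine (10 mg/kg), then isoflurane/nitrous oxide maintenance. The same animal was used for three experiments, at least two weeks apart.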

A short description of series [3]: Peak plasma radioactivity for the carbon-11 labeled compound was determined at 0.5 min after injection in baboon; (Range = 0.08-0.11). To be noted: papio hamadryas. It is filed as ADME, cell-free.
The nature of series [4]: Peak plasma radioactivity for the carbon-11 labeled compound was determined at 1.5 min after injection in baboon; (Range = 0.08-0.11). It is filed as ADME, cell-free. To be noted: papio hamadryas, 0.025 h.
Series [5] can be described thus: The amount of unchanged tracer in baboon plasma was determined 1 min after injection of the carbon-11 labeled compound. It is filed as ADME, cell-free. The following applies: papio hamadryas, read-out: Unchanged tracer. A digest of the protocol: (§1)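 Arterial plasma was sampled at 1, 10, 30 and 60 min after tracer injection in the baboon. Unchanged [N-11C-methyl]-4-fluorodeprenyl was measured by HPLC on a C18 Spherisorb 5 ODS column (250 × 4.6 mm). Mobile phase was methanol–0.05 N ammonium formate (70–30%) at 1 mL/min, with UV at 254 nm. Results are given as percent unchanged tracer.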

Series [6] can be described thus: The amount of unchanged tracer in baboon plasma was determined 30 min after injection of the carbon-11 labeled compound. It is filed as ADME, cell-free. The following applies: papio hamadryas, read-out: Unchanged tracer. Put shortly:
as §1

The nature of series [7]: The amount of unchanged tracer in baboon plasma was determined 60 min after injection of the carbon-11 labeled compound. The following applies: papio hamadryas, read-out: Unchanged tracer. It is filed as ADME, cell-free. A digest of the protocol:
as §1

Series [8] in a line: The amount of unchanged tracer in baboon plasma was determined 10 min after injection of the carbon-11 labeled compound. It is filed as ADME, cell-free. The following applies: papio hamadryas, read-out: Unchanged tracer. A digest of the protocol:
as §1

`C#CCN(C)[C@H](C)Cc1ccc(F)cc1` yielded an IC50 in series [1] of 41.7 nM.

On to `C#CCN([11CH3])[C@H](C)Cc1ccc(F)cc1`, for which the “% injected dose/cm3” value in series [2] was found to be 0.053%. The figures for the “Peak radioactivity in blood” value in series [3] and in series [4] were 0.11 % injected dose cm**-3 and 0.01 % injected dose cm**-3, respectively. Further, in series [5], the remaining at 1 min worked out at 96%. Moreover, the remaining at 0.5 h in series [6] was found to be 20%. The remaining at 1 h in series [7] stood at 14%. Also, in series [8], the remaining at 10 min is 50%.

For the compound `C#CCN(C)C(C)Cc1ccc(F)cc1` (stereo not drawn), the Uptake in series [2] stood at 0.041 % injected dose cm**-3. Besides, the entries for the “Peak radioactivity in blood” value in series [3] and in series [4] were 0.11 % injected dose cm**-3 and 0.01 % injected dose cm**-3, respectively. Further, in series [5], the remaining at 1 min worked out at 96%. Also, the remaining at 0.5 h in series [6] stood at 16%. The remaining at 1 h in series [7] is 15%. Also, in series [8], the remaining at 10 min was found to be 43%.

For the compound `C#CCN(C)[C@H](C)Cc1ccccc1` [SELEGILINE], the Uptake in series [2] is given as 0.057%.

Regarding `C#CCN(C)[C@@H](C)Cc1ccc(F)cc1`, the “% injected dose/cm3” value in series [2] stood at 0.021%. Moreover, the “Peak radioactivity in blood” value in series [3] is 0.11 % injected dose cm**-3; in series [4], 0.01 % injected dose cm**-3. Also, in series [5], the remaining at 1 min turned out to be 98%. Further, the remaining at 0.5 h in series [6] is 30%. Moreover, the remaining at 1 h in series [7] was 22%. Also, the remaining at 10 min in series [8] worked out at 61%.

The record behind these values is ChEMBL document CHEMBL1124851, “Synthesis of (R)-(-)- and (S)-(+)-4-fluorodeprenyl and (R)-(-)- and (S)-(+)-[N-11C-methyl]-4-fluorodeprenyl and positron emission tomography studies in baboon brain” (J Med Chem, 1990).
